Reference: ChEMBL document CHEMBL3351552, “Structure-activity profiles of novel 6-substituted pyrrolo[2,3-d]pyrimidine thienoyl antifolates with modified amino acids for cellular uptake by folate receptors α and β and the proton-coupled folate transporter” (J Med Chem, 2014)
The source made the active and inactive calls. The rule behind the calls is not given here.

How the values were obtained:
[1] = molecular target: Folate receptor alpha (Homo sapiens) (UniProt P15328); experiment: Inhibition of [3H]folic acid binding to FRalpha (unknown origin) expressed in Chinese hamster RT16 cells; type: cell-based
Summary of the method: (§1)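 RT16 (FRα) or D4 (FRβ) CHO cells (~5 × 10^6) were stripped of bound folate with pH 3.5 acetate/saline, then washed in ice-cold HEPES-buffered saline pH 7.4. Cells were incubated 15 min at 0 °C with 50 nM [3H]folic acid (0.5 Ci/mmol) plus 0–1000 nM unlabeled competitor. Cells were rinsed cold, NaOH-solubilized, and counts normalized to protein. […] Mean ± SE, n=3.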

[2] = molecular target: T1, Proton-coupled folate transporter (Homo sapiens) (UniProt Q96NT5); experiment: Inhibition of PCFT (unknown origin) expressed in Chinese hamster R2/PCFT4 cells assessed as reduction in PCFT-mediated [3H]MTX transport at 1 uM at pH 5.5 and 37 degC incubated for 5 mins; type: cell-based
T1 sequence (whole entry): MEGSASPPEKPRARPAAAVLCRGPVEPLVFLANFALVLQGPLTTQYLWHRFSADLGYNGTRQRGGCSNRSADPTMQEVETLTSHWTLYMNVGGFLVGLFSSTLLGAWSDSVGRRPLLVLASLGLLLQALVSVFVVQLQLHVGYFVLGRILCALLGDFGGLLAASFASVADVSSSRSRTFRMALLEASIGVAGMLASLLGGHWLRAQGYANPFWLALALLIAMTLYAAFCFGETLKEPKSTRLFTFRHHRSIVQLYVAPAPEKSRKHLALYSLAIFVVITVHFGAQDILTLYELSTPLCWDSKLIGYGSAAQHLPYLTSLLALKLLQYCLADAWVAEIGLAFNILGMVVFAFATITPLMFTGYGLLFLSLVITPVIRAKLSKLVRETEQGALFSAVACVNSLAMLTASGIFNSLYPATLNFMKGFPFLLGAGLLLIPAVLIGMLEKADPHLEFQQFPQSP
Summary of the method: (§2)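 Uptake was quenched with ice-cold DPBS, cells washed and solubilized in 0.5 N NaOH. Radioactivity was expressed per mg protein and normalized to untreated controls. Mean ± SE of three experiments.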

[3] = molecular target: T2, Proton-coupled folate transporter (Homo sapiens, UniProt Q96NT5); experiment: Inhibition of PCFT (unknown origin) expressed in Chinese hamster R2/PCFT4 cells assessed as reduction in PCFT-mediated [3H]MTX transport at pH 5.5 and 37 degC incubated for 5 mins; type: cell-based
T2 sequence (Q96NT5 whole entry): T1 sequence (whole entry)

KB [4] = experiment: Cytotoxicity against human KB cells assessed as cell growth inhibition incubated up to 96 hrs by Celltiter-blue cell viability assay; type: functional, cell-based
Summary of the method: (§3)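 Cells plated at ~2500–5000/well in folate-free RPMI with 10% dialyzed FBS, antibiotics, 2 nM LCV and 2 mM L-glutamine, exposed to a range of drug concentrations. RT16 were pre-cultured 3 days in folate-free RPMI. FR dependence was tested in parallel wells containing 200 nM folic acid. Incubation up to 96 h, CellTiter-Blue fluorescence read-out. IC50 taken versus untreated cells.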

KB [5] = experiment: Cytotoxicity against human KB cells assessed as cell growth inhibition incubated up to 96 hrs in presence of 60 uM adenosine by Celltiter-blue cell viability assay; type: functional, cell-based
Summary of the method: (§4)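 KB cells grown in complete folate-free RPMI 1640 with 2 nM LCV over a range of drug concentrations, with added thymidine (10 μM), adenosine (60 μM) or AICA (320 μM) as protecting agents. After up to 96 h, density measured by CellTiter-Blue fluorescence and normalized to drug-free cells. Experiments run in triplicate.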

KB [6] = experiment: Cytotoxicity against human KB cells assessed as cell growth inhibition incubated up to 96 hrs in presence of 200 nM folic acid by Celltiter-blue cell viability assay; type: functional, cell-based; summary of the method: as §3
R2 [7] = experiment: Cytotoxicity against Chinese hamster R2 cells expressing empty vector assessed as cell growth inhibition incubated up to 96 hrs by Celltiter-blue cell viability assay; type: cell-based, Cricetulus griseus; settings: R2, 96 h
KB [8] = experiment: Cytotoxicity against human KB cells assessed as cell growth inhibition incubated up to 96 hrs in presence of 10 uM thymidine by Celltiter-blue cell viability assay; type: functional, cell-based; summary of the method: as §4
[9] = molecular target: Folate receptor beta (Homo sapiens) (UniProt P14207); experiment: Inhibition of [3H]folic acid binding to FRbeta (unknown origin) expressed in Chinese hamster D4 cells; type: cell-based; summary of the method: as §1
R2 [10] = experiment: Cytotoxicity against Chinese hamster R2 cells assessed as cell growth inhibition incubated up to 96 hrs by Celltiter-blue cell viability assay; type: cell-based; settings: Cricetulus griseus, R2, 96 h
[11] = molecular target: T1, Proton-coupled folate transporter (Homo sapiens); experiment: Inhibition of PCFT (unknown origin) expressed in Chinese hamster R2/PCFT4 cells assessed as reduction in PCFT-mediated [3H]MTX transport at 10 uM at pH 6.8 and 37 degC incubated for 5 mins; type: cell-based; summary of the method: as §2
[12] = molecular target: T1, Proton-coupled folate transporter (Homo sapiens); experiment: Inhibition of PCFT (unknown origin) expressed in Chinese hamster R2/PCFT4 cells assessed as reduction in PCFT-mediated [3H]MTX transport at 10 uM at pH 5.5 and 37 degC incubated for 5 mins; type: cell-based; summary of the method: as §2
KB [13] = experiment: Cytotoxicity against human KB cells assessed as cell growth inhibition incubated up to 96 hrs in presence of 320 uM AICA by Celltiter-blue cell viability assay; type: functional, cell-based; summary of the method: as §4
[14] = molecular target: T1, Proton-coupled folate transporter (Homo sapiens); experiment: Inhibition of PCFT (unknown origin) expressed in Chinese hamster R2/PCFT4 cells assessed as reduction in PCFT-mediated [3H]MTX transport at 1 uM at pH 6.8 and 37 degC incubated for 5 mins; type: cell-based; summary of the method: as §2

Chain of Folate receptor alpha (Homo sapiens) (P15328 25-234 limits assumed): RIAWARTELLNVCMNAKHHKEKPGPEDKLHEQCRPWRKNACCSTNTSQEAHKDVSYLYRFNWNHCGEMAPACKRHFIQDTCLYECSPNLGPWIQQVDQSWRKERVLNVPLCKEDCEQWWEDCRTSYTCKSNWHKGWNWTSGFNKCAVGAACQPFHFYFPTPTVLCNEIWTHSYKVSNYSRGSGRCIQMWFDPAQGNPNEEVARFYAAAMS
Chain of Folate receptor beta (Homo sapiens) (P14207 17-230 limits assumed): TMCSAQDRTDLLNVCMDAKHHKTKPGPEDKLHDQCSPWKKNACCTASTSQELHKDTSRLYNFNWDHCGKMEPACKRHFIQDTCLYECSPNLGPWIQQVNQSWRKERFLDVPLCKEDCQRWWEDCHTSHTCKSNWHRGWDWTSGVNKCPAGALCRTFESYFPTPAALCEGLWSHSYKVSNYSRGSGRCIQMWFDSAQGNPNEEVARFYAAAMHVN

SMILES	inhibition [1]	inhibition [2] [%]	Ki [3] [µM]	inhibition [9]	inhibition [11] [%]	inhibition [12] [%]	inhibition [14] [%]	IC50 (KB [4]) [µM]	growth inhibition (GI) (KB [5])	IC50 (KB [6]) [µM]	IC50 (R2 [7]) [µM]	growth inhibition (GI) (KB [8])	IC50 (R2 [10]) [µM]	growth inhibition (GI) (KB [13])
Nc1nc2[nH]c(CCCc3ccc(C(=O)N[C@@H](CCCC(=O)O)C(=O)O)s3)cc2c(=O)[nH]1	Active	10	1.6	Active	30	75	–	0.009	inactive	> 1	> 1	Active	> 1	inactive
Nc1nc2[nH]c(CCCc3ccc(C(=O)O)s3)cc2c(=O)[nH]1	Active	–	–	Active	–	–	–	> 1	–	> 1	> 1	–	> 1	–
Nc1nc2[nH]c(CCCc3ccc(C(=O)N[C@@H](CC(=O)O)C(=O)O)s3)cc2c(=O)[nH]1	Active	–	–	Active	–	–	–	> 1	–	> 1	> 1	–	> 1	–
CCC[C@H](NC(=O)c1ccc(CCCc2cc3c(=O)[nH]c(N)nc3[nH]2)s1)C(=O)O	Active	25	2.9	Active	30	70	–	> 1	–	> 1	> 1	–	> 1	–
Nc1nc2[nH]c(CCCc3ccc(C(=O)NCCCC(=O)O)s3)cc2c(=O)[nH]1	Active	–	–	Active	–	–	–	> 1	–	> 1	> 1	–	> 1	–

Now from value to compound, other results behind:

inhibition [1]	inhibition [2] [%]	Ki [3] [µM]	inhibition [9]	inhibition [11] [%]	inhibition [12] [%]	inhibition [14] [%]	SMILES	IC50 (KB [4]) [µM]	growth inhibition (GI) (KB [5])	IC50 (KB [6]) [µM]	IC50 (R2 [7]) [µM]	growth inhibition (GI) (KB [8])	IC50 (R2 [10]) [µM]	growth inhibition (GI) (KB [13])
Active	–	–	Active	–	–	–	Nc1nc(=O)c2nc(CNc3ccc(C(=O)N[C@@H](CCC(=O)O)C(=O)O)cc3)cnc2[nH]1	–	–	–	–	–	–	–
Active	80	–	Active	70	95	20	Nc1nc2[nH]c(CCCc3ccc(C(=O)N[C@@H](CCC(=O)O)C(=O)O)s3)cc2c(=O)[nH]1	–	inactive	> 1	–	Active	–	inactive
inactive	–	–	inactive	–	–	–	CN(Cc1cnc2nc(N)nc(N)c2n1)c1ccc(C(=O)N[C@@H](CCC(=O)O)C(=O)O)cc1 [METHOTREXATE]	–	–	–	> 1	–	–	–
